From ChEMBL document CHEMBL4138126, “Synthesis, antiproliferative, anti-tubulin activity, and docking study of new 1,2,4-triazoles as potential combretastatin analogues” (Eur J Med Chem, 2017)

Assays:
HepG2 = assay: Cytotoxicity in human HepG2 cells assessed as reduction in cell viability incubated for 48 hrs by MTT assay; assay type: functional, cell-based; conditions: HepG2, 48 h
Procedure, shortened: (§1)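 HepG2 and HL60 (ATCC) grown in DMEM with 10% FBS, 2 mM L-glutamine, penicillin/streptomycin, amphotericin B at 37 °C, 5% CO2. Samples dissolved in DMSO, diluted thousandfold in assay. Cells seeded in serum-free medium, treated with serial concentrations 48 h; MTT 4 h, formazan dissolved in acidified isopropanol, A570. Triplicates averaged; viability relative to untreated/vehicle control.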

HL-60 = assay: Cytotoxicity in human HL60 cells assessed as reduction in cell viability incubated for 48 hrs by MTT assay; assay type: functional, cell-based; conditions: HL-60, 48 h; procedure, shortened: as §1
CCRF-CEM = assay: Growth inhibition of human CCRF-CEM cells assessed as cell growth at 10 uM after 48 hrs by sulforhodamine B assay; assay type: functional; conditions: read-out: Activity
Procedure, shortened: (§2)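 NCI 60-cell-line panel screen (nine cancer types). Compounds added at single concentration 10^-5 M, cultures incubated 48 h; growth inhibition percentages reported.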

HL-60(TB) = assay: Growth inhibition of human HL-60(TB) cells assessed as cell growth at 10 uM after 48 hrs by sulforhodamine B assay; assay type: functional; conditions: HL-60, 48 h, read-out: Activity
Procedure, shortened: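 Screened by the NCI in its 60-cell-line panel covering nine cancer types, including leukemia. Compounds were added at a single concentration, and the cultures were incubated for 48 h. Results are reported as percent growth inhibition.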

MOLT-4 = assay: Growth inhibition of human MOLT4 cells assessed as cell growth at 10 uM after 48 hrs by sulforhodamine B assay; assay type: functional; conditions: MOLT-4, 48 h, read-out: Activity; procedure, shortened: as §2
SR = assay: Growth inhibition of human SR cells assessed as cell growth at 10 uM after 48 hrs by sulforhodamine B assay; assay type: functional; conditions: read-out: Activity
Procedure, shortened: (§3)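 NCI 60-cell-line panel from nine tumour types (leukaemia, lung, colon, CNS, melanoma, ovarian, renal, prostate, breast). Each compound was added at one single concentration, and cultures were incubated for 48 h. Results are reported as percent growth inhibition.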

EKVX = assay: Growth inhibition of human EKVX cells assessed as cell growth at 10 uM after 48 hrs by sulforhodamine B assay; assay type: functional; conditions: read-out: Activity; procedure, shortened: as §2
HOP-62 = assay: Growth inhibition of human HOP62 cells assessed as cell growth at 10 uM after 48 hrs by sulforhodamine B assay; assay type: functional; conditions: HOP-62, 48 h, read-out: Activity; procedure, shortened: as §2
HOP-92 = assay: Growth inhibition of human HOP92 cells assessed as cell growth at 10 uM after 48 hrs by sulforhodamine B assay; assay type: functional; conditions: HOP-92, 48 h, read-out: Activity; procedure, shortened: as §2
NCI-H226 = assay: Growth inhibition of human NCI-H226 cells assessed as cell growth at 10 uM after 48 hrs by sulforhodamine B assay; assay type: functional; conditions: NCI-H226, 48 h, read-out: Activity; procedure, shortened: as §2
NCI-H23 = assay: Growth inhibition of human NCI-H23 cells assessed as cell growth at 10 uM after 48 hrs by sulforhodamine B assay; assay type: functional; conditions: NCI-H23, 48 h, read-out: Activity; procedure, shortened: as §2
NCI-H322M = assay: Growth inhibition of human NCI-H322M cells assessed as cell growth at 10 uM after 48 hrs by sulforhodamine B assay; assay type: functional; conditions: read-out: Activity; procedure, shortened: as §2
NCI-H460 = assay: Growth inhibition of human NCI-H460 cells assessed as cell growth at 10 uM after 48 hrs by sulforhodamine B assay; assay type: functional; conditions: NCI-H460, 48 h, read-out: Activity; procedure, shortened: as §2
NCI-H522 = assay: Growth inhibition of human NCI-H522 cells assessed as cell growth at 10 uM after 48 hrs by sulforhodamine B assay; assay type: functional; conditions: NCI-H522, 48 h, read-out: Activity; procedure, shortened: as §2
HCT-116 = assay: Growth inhibition of human HCT116 cells assessed as cell growth at 10 uM after 48 hrs by sulforhodamine B assay; assay type: functional; conditions: HCT-116, 48 h, read-out: Activity; procedure, shortened: as §2
HCT-15 = assay: Growth inhibition of human HCT15 cells assessed as cell growth at 10 uM after 48 hrs by sulforhodamine B assay; assay type: functional; conditions: HCT-15, 48 h, read-out: Activity; procedure, shortened: as §2
HT-29 = assay: Growth inhibition of human HT-29 cells assessed as cell growth at 10 uM after 48 hrs by sulforhodamine B assay; assay type: functional; conditions: HT-29, 48 h, read-out: Activity; procedure, shortened: as §2
KM12 = assay: Growth inhibition of human KM12 cells assessed as cell growth at 10 uM after 48 hrs by sulforhodamine B assay; assay type: functional; conditions: KM12, 48 h, read-out: Activity; procedure, shortened: as §2
LOX IMVI = assay: Growth inhibition of human LOXIMVI cells assessed as cell growth at 10 uM after 48 hrs by sulforhodamine B assay; assay type: functional; conditions: read-out: Activity; procedure, shortened: as §2
M14 = assay: Growth inhibition of human M14 cells assessed as cell growth at 10 uM after 48 hrs by sulforhodamine B assay; assay type: functional; conditions: M14, 48 h, read-out: Activity; procedure, shortened: as §2
SK-MEL-2 = assay: Growth inhibition of human SK-MEL-2 cells assessed as cell growth at 10 uM after 48 hrs by sulforhodamine B assay; assay type: functional; conditions: SK-MEL-2, 48 h, read-out: Activity; procedure, shortened: as §2
IGROV-1 = assay: Growth inhibition of human IGROV1 cells assessed as cell growth at 10 uM after 48 hrs by sulforhodamine B assay; assay type: functional; conditions: IGROV-1, 48 h, read-out: Activity; procedure, shortened: as §2
OVCAR-5 = assay: Growth inhibition of human OVCAR5 cells assessed as cell growth at 10 uM after 48 hrs by sulforhodamine B assay; assay type: functional; conditions: OVCAR-5, 48 h, read-out: Activity; procedure, shortened: as §2
OVCAR-8 = assay: Growth inhibition of human OVCAR8 cells assessed as cell growth at 10 uM after 48 hrs by sulforhodamine B assay; assay type: functional; conditions: OVCAR-8, 48 h, read-out: Activity; procedure, shortened: as §2
NCI/ADR-RES = assay: Growth inhibition of human NCI-ADR-RES cells assessed as cell growth at 10 uM after 48 hrs by sulforhodamine B assay; assay type: functional; conditions: read-out: Activity; procedure, shortened: as §2
SK-OV-3 = assay: Growth inhibition of human SKOV3 cells assessed as cell growth at 10 uM after 48 hrs by sulforhodamine B assay; assay type: functional; conditions: SK-OV-3, 48 h, read-out: Activity; procedure, shortened: as §2
A498 = assay: Growth inhibition of human A498 cells assessed as cell growth at 10 uM after 48 hrs by sulforhodamine B assay; assay type: functional; conditions: A498, 48 h, read-out: Activity; procedure, shortened: as §2
DU-145 = assay: Growth inhibition of human DU145 cells assessed as cell growth at 10 uM after 48 hrs by sulforhodamine B assay; assay type: functional; conditions: DU-145, 48 h, read-out: Activity; procedure, shortened: as §2
MCF7 = assay: Growth inhibition of human MCF7 cells assessed as cell growth at 10 uM after 48 hrs by sulforhodamine B assay; assay type: functional; conditions: MCF7, 48 h, read-out: Activity; procedure, shortened: as §2
Hs-578T = assay: Growth inhibition of human Hs 578T cells assessed as cell growth at 10 uM after 48 hrs by sulforhodamine B assay; assay type: functional; conditions: read-out: Activity; procedure, shortened: as §2
BT-549 = assay: Growth inhibition of human BT549 cells assessed as cell growth at 10 uM after 48 hrs by sulforhodamine B assay; assay type: functional; conditions: BT-549, 48 h, read-out: Activity; procedure, shortened: as §2
T47D = assay: Growth inhibition of human T47D cells assessed as cell growth at 10 uM after 48 hrs by sulforhodamine B assay; assay type: functional; conditions: read-out: Activity; procedure, shortened: as §3

| Structure (SMILES) | IC50 (HepG2) [µM] | IC50 (HL-60) [µM] | growth at 10 µM (CCRF-CEM) [%] | growth at 10 µM (HL-60(TB)) [%] | growth at 10 µM (MOLT-4) [%] | growth at 10 µM (SR) [%] | growth at 10 µM (EKVX) [%] | growth at 10 µM (HOP-62) [%] | growth at 10 µM (HOP-92) [%] | growth at 10 µM (NCI-H226) [%] | growth at 10 µM (NCI-H23) [%] | growth at 10 µM (NCI-H322M) [%] | growth at 10 µM (NCI-H460) [%] | growth at 10 µM (NCI-H522) [%] | growth at 10 µM (HCT-116) [%] | growth at 10 µM (HCT-15) [%] | growth at 10 µM (HT-29) [%] | growth at 10 µM (KM12) [%] | growth at 10 µM (LOX IMVI) [%] | growth at 10 µM (M14) [%] | further results |
| --- | --- | --- | --- | --- | --- | --- | --- | --- | --- | --- | --- | --- | --- | --- | --- | --- | --- | --- | --- | --- | --- |
| CCOc1ccc(-n2nc(C(=O)Nc3ccc(F)c(F)c3)nc2-c2cc(OC)c(OC)c(OC)c2)cc1 | 31.8 | 17.1 | 44.1 | 89 | 50 | 64 | 76.5 | 89.1 | 67 | 69.1 | 77.3 | 73 | 77.9 | 61.1 | 51.2 | 63.8 | 74.6 | 56.7 | 66.4 | 70.2 | growth at 10 µM (SK-MEL-2): 78.4%; growth at 10 µM (IGROV-1): 81.3%; growth at 10 µM (OVCAR-5): 101%; growth at 10 µM (OVCAR-8): 42.2%; growth at 10 µM (NCI/ADR-RES): 67.5%; growth at 10 µM (SK-OV-3): 85.2%; growth at 10 µM (A498): 68.9%; growth at 10 µM (DU-145): 80%; growth at 10 µM (MCF7): 78.8%; growth at 10 µM (Hs-578T): 48.1%; growth at 10 µM (BT-549): 65.5%; growth at 10 µM (T47D): 41.7% |
| COc1cccc(-n2nc(C(=O)NCc3ccccc3OC)nc2-c2cc(OC)c(OC)c(OC)c2)c1 | 1.67 | > 100 | 107 | 103 | 103 | 93.8 | 91.1 | 85.9 | 108 | 96.8 | 90.7 | 94.3 | 111 | 60.5 | 102 | 96.8 | 81.3 | 95.6 | 95.9 | 99.8 | growth at 10 µM (SK-MEL-2): 77.8%; growth at 10 µM (IGROV-1): 88.5%; growth at 10 µM (OVCAR-5): 113%; growth at 10 µM (OVCAR-8): 103%; growth at 10 µM (NCI/ADR-RES): 77.4%; growth at 10 µM (SK-OV-3): 96.7%; growth at 10 µM (A498): 104%; growth at 10 µM (DU-145): 106%; growth at 10 µM (MCF7): 98.7%; growth at 10 µM (Hs-578T): 99.9%; growth at 10 µM (BT-549): 103%; growth at 10 µM (T47D): 75.8% |
| CCOc1ccc(-n2nc(C(=O)Nc3cc(OC)c(OC)c(OC)c3)nc2-c2cc(OC)c(OC)c(OC)c2)cc1 | 37.8 | > 100 | 66.5 | 98.2 | 67.5 | 40.7 | 96.1 | 95.7 | 69.9 | 78.1 | 85 | 89.2 | 92.1 | 65.9 | 75.8 | 82.1 | 84.6 | 81.8 | 89 | 91.5 | growth at 10 µM (SK-MEL-2): 85.6%; growth at 10 µM (IGROV-1): 90.8%; growth at 10 µM (OVCAR-5): 102%; growth at 10 µM (OVCAR-8): 74%; growth at 10 µM (NCI/ADR-RES): 85.8%; growth at 10 µM (SK-OV-3): 99.7%; growth at 10 µM (A498): 67.3%; growth at 10 µM (DU-145): 99.1%; growth at 10 µM (MCF7): 83.2%; growth at 10 µM (Hs-578T): 65.6%; growth at 10 µM (BT-549): 91.5%; growth at 10 µM (T47D): 51.4% |
